Experimental data pooled from the literature.
Protocols differ between the studies behind these lines.
Effect on: cell growth or viability

N#Cc1cc(/C=N/NC(=N)N/N=C/c2ccc(OC(F)(F)F)cc2)ccc1F
IC50 (L6; resazurin; 70 h): 7.05 µM

COc1cc2c3c(n(CCCNC(C)C)c(=O)c2cc1OC)-c1nc2c(cc1C3=O)OCO2
IC50 (RS4-11; MTS; 72 h): 0.053 µM

CN1C(=O)CCC(N2Cc3c(C#CC4CCN(C(=O)[C@H]5CC[C@H](NC(=O)[C@@H]6NC7(CCCCC7)[C@@]7(C(=O)Nc8cc(Cl)ccc87)[C@H]6c6cccc(Cl)c6F)CC5)CC4)cccc3C2=O)C1=O (stereo partly shown)
IC50 (RS4-11): 0.751 µM

COc1cc2c3c(n(CCCn4ccnc4)c(=O)c2cc1OC)-c1nc2c(cc1C3=O)OCO2
IC50 (RS4-11; MTS; 72 h): 0.12 µM

CO[C@]12C[C@@H](COC(=O)c3cncc(Br)c3)CN(C)[C@@H]1Cc1cn(C)c3cccc2c13
IC50 (HNE1; MTT; 48 h): 1.45 µM

CC(C)C[C@@H]1NC(=O)CNC(=O)[C@H](CC(N)=O)NC(=O)[C@H](CCCNC(=N)N)NC(=O)[C@H]([C@@H](C)O)NC(=O)[C@@H]2CSSC[C@@H]3NC(=O)[C@H]([C@@H](C)O)NC(=O)CNC(=O)CNC(=O)[C@H](C(C)C)NC(=O)[C@@H]4CSSC[C@H](NC(=O)[C@H]([C@@H](C)O)NC(=O)[C@H](CSSC[C@H](NC(=O)[C@H](C(C)C)NC(=O)[C@@H]5CCCN5C1=O)C(=O)NCC(=O)N[C@@H](CCC(=O)O)C(=O)N[C@@H]([C@@H](C)O)C(=O)N4)NC(=O)CNC(=O)[C@@H]1CCCN1C(=O)[C@H]([C@@H](C)O)NC(=O)[C@H](CC(N)=O)NC3=O)C(=O)N[C@@H](CO)C(=O)N[C@@H](Cc1c[nH]c3ccccc13)C(=O)N1CCC[C@H]1C(=O)N[C@@H](C(C)C)C(=O)N2
IC50 (Sf9; MTT; 24 h): 2.8 µM

N#Cc1cccc(CC=NNC(=N)NN=CCc2cccc(C#N)c2)c1
IC50 (L6; resazurin; 70 h): 2.63 µM

O=C1Nc2ccccc2C2(O)CCN3C12c1ccccc1S3(=O)=O (stereo not shown)
IC50 (L6): > 290 µM

N=C(N/N=C/c1ccc(Oc2ccccc2)cc1)N/N=C/c1ccc(Oc2ccccc2)cc1
IC50 (L6; resazurin; 70 h): 4.44 µM

CN1C(=O)C2c3ccccc3C(=O)N2CCC(=O)c2ccccc21 (stereo not shown)
IC50 (L6): > 300 µM

N#Cc1cc(C=NNC(=N)NN=Cc2ccc(F)c(C#N)c2)ccc1F
IC50 (L6; resazurin; 70 h): 5.95 µM

C=C(F)C(=O)N1CCN(c2nc(OC[C@@H]3CCCN3C)nc3c2CCN(c2cccc4cccc(Cl)c24)C3)C[C@@H]1CC#N
IC50 (A-427; ATP luminescence; 3D culture): > 1 µM

Cc1c(C(=O)O)ccc2c3n(nc12)[C@@H]1[C@H](C3)N(CC2CC2)[C@@]2(C(=O)Nc3cc(Cl)ccc32)[C@H]1c1cccc(Cl)c1F
IC50 (Colon 26; resazurin; 72 h): 0.259 µM

CCOC(=O)c1ccc2c(c1)C(=O)CCN1C(=O)c3ccccc3C1C(=O)N2 (stereo not shown)
IC50 (L6): > 260 µM

COc1cc2nc(N3CCN(C(=O)c4ccco4)CC3)nc(N)c2cc1OC
IC50 (HNE1; MTT; 48 h): 41.6 µM

C=CC(=O)N1CCN(c2nc(=O)n(-c3c(C)ccnc3C(C)C)c3nc(-c4c(O)cccc4F)c(F)cc23)[C@@H](C)C1
IC50 (KYSE-410; ATP luminescence): 0.0676 µM
